Assay results of several laboratories.
Lines come from different studies, so protocols differ.
Effect on: cell growth or viability

| Compound | cell line | assay | setting | endpoint | result |
| --- | --- | --- | --- | --- | --- |
| O=C1Nc2ccccc2C1=NNc1nnc2n1N=C(c1ccccc1)CS2 | Hs-578T | SRB | 10 µM | inhibition | 28% |
| CC[C@@H](C)[C@H](N)C(=O)N1Cc2ccccc2C1 | NB-4 | ATP luminescence | 48 h | IC50 | 1.5 µM |
| COc1ccc(-c2ccc(-c3ccc(C(=N)N)nc3)s2)cc1Cl | Hs-578T | SRB |  | GI50 | 1.85 µM |
| Cn1nnc2c(C(N)=O)ncn2c1=O | Hs746T |  |  | EC50 | > 1000 µM |
| COc1cc(Nc2nccc(-c3cnn4nc(OC)ccc34)n2)cc(C(F)(F)F)c1 | U2OS | ATP luminescence |  | IC50 | 0.39 µM |
| COc1cccc(Oc2ccccc2NC(=O)CNC(=O)c2cccc3ccccc23)c1 | Hs-578T | SRB | 48 h | GI50 | 0.38 µM |
| N=C(CCl)NCCC[C@H](NC(=O)c1ccccc1)C(N)=O | U2OS | XTT | 72 h | EC50 | > 200 µM |
| Cc1ccc(NC(=O)c2ccc(CN3CCN(C)CC3)cc2)cc1Nc1nccc(-c2cccnc2)n1 | HeLa | MTT | 1 µM, 48 h | inhibition | 11% |
| CCCCCCCCCCCCNC(=O)NCCCC[C@H](NS(C)(=O)=O)C(=O)N[C@H](C)C(=O)N[C@@H](CCCNC(=N)N)C(N)=O | HeLa | MTT | 72 h | EC50 | 23.1 to 41.4 µM |
| C=CC(=O)N1CCC[C@@H](n2nc(-c3ccc(Oc4ccccc4)cc3)c3c(N)ncnc32)C1 | NB-4 | ATP luminescence | 72 h | GI50 | 7.5 µM |
| COc1cc(-c2ccc(-c3ccc(C(=N)N)nc3)s2)cc(OC)c1OC | SK-MEL-2 | SRB |  | GI50 | 2.09 µM |
| CCCCCCCCCCCCNC(=S)NCCCC[C@H](NS(C)(=O)=O)C(=O)N[C@@H](C)C(=O)N[C@@H](CCCNC(=N)N)C(N)=O | HeLa | MTT | 72 h | EC50 | 28.9 to 39.1 µM |
| COc1cc(C(=O)Nc2cc(OC)c3ccccc3n2)nc(C(=O)Nc2cc(OC)c3ccccc3n2)c1 | U2OS | ATP luminescence | 72 h | IC50 | > 40 µM |
